High-throughput results from PubChem.
NPY-Y1 antag: NPY-Y1 (human) receptor antagonism; P25929; inhibition, % at 3.6 µM; 200,000 tested, 1% active; HEK293-CNG Y1 cells, membrane potential fluorescence; NPY at EC95, then isoproterenol;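 active = inhibition above the campaign mean inhibition of all tested compounds plus 3 SD, cut at about 20% in these data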;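 note: 0% = DMSO wells given NPY plus isoproterenol and 100% = isoproterenol alone without NPY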
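Test system: HEK293 cells co-expressing NPY Y1 receptor and cyclic-nucleotide gated channel; Also added: NPY (25 nM), isoproterenol (1 µM), Ro 20-1724 (25 µM); Compound dosing: one concentration, 3.6 µM, in 0.4% DMSO; Timing: dye 3 h, compound 60 min room temperature, stimulation 45 min; Technique: Membrane-potential fluorescent dye readout.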
NPY1 pot ag: human NPY-Y1 potentiation or agonism, primary screen; NPY-Y1 expressing cells, potentiator/agonist activation; activation, % at 3.6 µM; 220,000 tested, 0.37% active; AID 1304; in the data active = activation above about 33%, passing the limit was not always enough;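 note: cells stimulated with NPY at EC10 then isoproterenol at EC100; 0% = low agonist plus stimulus and 100% = saturating agonist plus stimulus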
NPY2 pot ag: potentiates or activates human NPY-Y2 receptor. P49146. cells expressing NPY-Y2, potentiator/agonist read-out. activation, % at 3.6 µM. 220,000 tested, 0.45% active. AID 1359; in the data active = activation above about 27%;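 note: cells stimulated with NPY near EC25 plus isoproterenol at EC100; 0% = vehicle plus submaximal agonist and 100% = vehicle plus saturating agonist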
Target sequence (P49146 whole entry, looked up): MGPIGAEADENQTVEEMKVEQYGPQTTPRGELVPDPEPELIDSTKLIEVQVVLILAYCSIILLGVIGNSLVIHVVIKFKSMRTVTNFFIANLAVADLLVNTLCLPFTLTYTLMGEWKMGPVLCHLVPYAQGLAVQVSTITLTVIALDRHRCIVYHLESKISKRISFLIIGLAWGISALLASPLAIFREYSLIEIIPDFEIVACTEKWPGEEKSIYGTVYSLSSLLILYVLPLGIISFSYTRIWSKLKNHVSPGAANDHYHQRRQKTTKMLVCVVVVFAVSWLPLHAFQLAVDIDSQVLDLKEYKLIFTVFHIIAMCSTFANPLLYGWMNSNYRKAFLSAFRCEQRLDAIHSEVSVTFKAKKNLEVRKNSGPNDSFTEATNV
NPY Y2 blocker: NPY-Y2 (human) receptor antagonism | P49146 | NPY-Y2 expressing cells, antagonist mode | inhibition, % at 2.7 µM | 140,000 tested, 0.99% active;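 note: 0% = vehicle with agonist challenge and 100% = reference antagonist with challenge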
NPY-Y1 ant conf: confirmation of human neuropeptide Y receptor Y1 antagonists. shares compounds with NPY-Y1 antag. HEK293-CNG NPY-Y1, membrane potential fluorescence, cAMP; NPY challenge against isoproterenol-raised cAMP. inhibition, % at 3.6 µM. 1,200 tested, 21% active; in the data active = inhibition above about 20%;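 note: 0% = vehicle with agonist plus stimulus and 100% = stimulus alone without agonist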
NPY2 antag ctr: counter-screen for NPY-Y1 antagonists: human NPY-Y2 antagonism; inhibition, % at 3.6 µM; HEK293 NPY-Y2 CNG membrane potential fluorescence; cells given NPY, then isoproterenol; 1,200 tested, 28% active; shares compounds with NPY-Y1 antag;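 note: 0% = DMSO with agonist challenge and 100% = reference antagonist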
Starred values were filed as active, the others as inactive. Only some compounds are listed: those with a hit (about 1.9% of all), similar ones and a draw of the others. Cut-off read from the data, not from the text of the source, unless noted: active = inhibition above about 17%; inactive = the rest.

What do the screens show for `CCCCNC(=O)N1CCc2ccccc2C1`?
NPY-Y1 antag: 5; NPY1 pot ag: -6; NPY2 pot ag: 9; NPY Y2 blocker: 1

How did Cc1ccc2cc3cc(C(=O)NCCCN4CCc5ccccc5C4)oc3nc2c1 do in these assays?
NPY-Y1 antag: 21*; NPY1 pot ag: -98; NPY2 pot ag: -33; NPY Y2 blocker: 8; NPY-Y1 ant conf: 3; NPY2 antag ctr: 3

What do the screens show for `O=C(COc1ccccc1C(=O)NCc1ccccn1)Nc1ccc(Br)cc1`?
NPY-Y1 antag: -5; NPY1 pot ag: -13; NPY2 pot ag: -12

What do the screens show for `O=C(NCC1CCCO1)c1ccc(CNS(=O)(=O)c2cccc(Cl)c2)cc1` (centres undefined)?
NPY-Y1 antag: 5; NPY1 pot ag: 1; NPY2 pot ag: 6

How did CCOC(=O)c1cc2occc2n1Cc1c(F)cccc1Cl do in these assays?
NPY-Y1 antag: 3; NPY1 pot ag: -29; NPY2 pot ag: 11; NPY Y2 blocker: 7

What do the screens show for `Cc1ccc(C2N=C(N)Nc3nc(=O)c4ccccc4n32)cc1` (centres undefined)?
NPY1 pot ag: -18; NPY2 pot ag: -8

Results for CC(/C=C/c1ccc(C)o1)=C\C(=O)O ?
NPY-Y1 antag: 22*; NPY1 pot ag: -4; NPY2 pot ag: 6; NPY Y2 blocker: 8; NPY-Y1 ant conf: 4; NPY2 antag ctr: 6

What do the screens show for `Cc1ccccc1C(=O)OCCCN=C1NS(=O)(=O)c2ccccc21`?
NPY-Y1 antag: -5; NPY1 pot ag: -1; NPY2 pot ag: 4; NPY Y2 blocker: -2

Results for CCN(CCCNC(=O)c1cn(CC)c2ccc(S(=O)(=O)N(C)C)cc2c1=O)c1cccc(C)c1 ?
NPY-Y1 antag: 35*; NPY1 pot ag: -18; NPY2 pot ag: -18; NPY Y2 blocker: 13; NPY-Y1 ant conf: 57*; NPY2 antag ctr: 72*

What do the screens show for `CCN(CC)CCCN(C(=O)Cn1nnc(-c2ccc(OC)c(OC)c2)n1)C(C(=O)NC(C)(C)C)c1ccc(F)cc1` (centres undefined)?
NPY-Y1 antag: 32*; NPY1 pot ag: -74; NPY2 pot ag: -54; NPY-Y1 ant conf: 21*; NPY2 antag ctr: 39*

Results for CCCCN1Cc2cc(C(=O)c3cc(F)ccc3O)cnc2NC1=O ?
NPY-Y1 antag: 22*; NPY1 pot ag: -33; NPY2 pot ag: -3; NPY Y2 blocker: 3; NPY-Y1 ant conf: 0; NPY2 antag ctr: 2

What do the screens show for `CCOc1ccccc1-c1nn2c(Cc3ccccc3)nnc2s1`?
NPY-Y1 antag: 52*; NPY1 pot ag: -74; NPY2 pot ag: -19; NPY Y2 blocker: 10; NPY-Y1 ant conf: 32*; NPY2 antag ctr: 59*

Results for COc1ccccc1CCNC(=O)CSc1ccc(-c2ccco2)nn1 ?
NPY-Y1 antag: 22*; NPY1 pot ag: -16; NPY2 pot ag: 1; NPY-Y1 ant conf: 2; NPY2 antag ctr: 2

How did CCOC(=O)CN1C(=O)N[C@H](c2ccc(Br)cc2)C(C(C)=O)=C1C do in these assays?
NPY-Y1 antag: 24*; NPY1 pot ag: -16; NPY2 pot ag: -9; NPY Y2 blocker: 11; NPY-Y1 ant conf: 4; NPY2 antag ctr: 6

Results for CCOc1ccccc1CN1CCN(Cc2cccc3nonc23)CC1CCO (centres undefined) ?
NPY-Y1 antag: 29*; NPY1 pot ag: 19; NPY2 pot ag: 1; NPY-Y1 ant conf: 3; NPY2 antag ctr: 6

What do the screens show for `CCOC(=O)C(Cc1ccccc1)c1ccnc2nc(N)nn12` (centres undefined)?
NPY-Y1 antag: -4; NPY1 pot ag: 10; NPY2 pot ag: -4

Results for CCOC(=O)C(=CNc1cc(C)nn1-c1ccc(Cl)cc1)C(=O)OCC ?
NPY-Y1 antag: 24*; NPY1 pot ag: 13; NPY2 pot ag: 11; NPY Y2 blocker: 9; NPY-Y1 ant conf: 21*; NPY2 antag ctr: 5

How did Cc1onc(-c2c(Cl)cccc2Cl)c1C(N)=O do in these assays?
NPY-Y1 antag: -5; NPY1 pot ag: 6; NPY2 pot ag: 3; NPY Y2 blocker: 5

What do the screens show for `COc1ccc(NC(=O)CSc2nc(C)c3c(c2C#N)CCCC3)cc1`?
NPY-Y1 antag: 5; NPY1 pot ag: -14; NPY2 pot ag: -8; NPY Y2 blocker: 2

What do the screens show for `Clc1ccc(-c2cc(CSc3ccccc3)on2)cc1`?
NPY-Y1 antag: 8; NPY1 pot ag: -43; NPY2 pot ag: -3; NPY Y2 blocker: 15

How did CC(C)(C)c1ccc(/C=C/C(=O)N2CCc3ccccc3C2)cc1 do in these assays?
NPY-Y1 antag: 8; NPY1 pot ag: -47; NPY2 pot ag: -36; NPY Y2 blocker: 10

Results for O=C1CC(c2ccccc2Cl)=NN(c2ncnc3ccccc23)C1=O ?
NPY-Y1 antag: 1; NPY1 pot ag: -16; NPY2 pot ag: -10

Results for CC(C)c1ncc(S(=O)(=O)c2ccc(C(F)(F)F)cn2)c(N)n1 ?
NPY1 pot ag: 19; NPY2 pot ag: 11

How did CCOC(=O)C1(CCOC)CCN(Cc2ccc(C3CCCCO3)s2)CC1 (centres undefined) do in these assays?
NPY-Y1 antag: 5; NPY1 pot ag: -16; NPY2 pot ag: -21

Results for Nc1nc(CN2CCN(c3ccccc3)CC2)nc(N2CCCc3ccccc32)n1 ?
NPY-Y1 antag: 22*; NPY1 pot ag: -38; NPY2 pot ag: -17; NPY Y2 blocker: 13; NPY-Y1 ant conf: 8; NPY2 antag ctr: 8

What do the screens show for `CN(C)c1ccnc(SCc2ccccc2Cl)c1C#N`?
NPY-Y1 antag: 28*; NPY1 pot ag: -93; NPY2 pot ag: -43; NPY Y2 blocker: 8; NPY-Y1 ant conf: 16; NPY2 antag ctr: 29*

Results for CC(C)(C)NCC(=O)N/N=C/c1ccc(OCc2ccccc2)cc1 ?
NPY-Y1 antag: 25*; NPY1 pot ag: -35; NPY2 pot ag: -33; NPY-Y1 ant conf: 21*; NPY2 antag ctr: 31*

Results for O=Cc1cn(-c2ccccc2)nc1-c1cc2cc(O)ccc2oc1=O ?
NPY-Y1 antag: 22*; NPY1 pot ag: -54; NPY2 pot ag: -22; NPY Y2 blocker: 11; NPY-Y1 ant conf: 19; NPY2 antag ctr: 14

What do the screens show for `COC(=O)C1CCCN1S(=O)(=O)c1ccc2ccccc2c1` (centres undefined)?
NPY-Y1 antag: 41*; NPY1 pot ag: 7; NPY2 pot ag: 3; NPY Y2 blocker: 9; NPY-Y1 ant conf: 57*; NPY2 antag ctr: 27*
